# ChEMBL document CHEMBL1144276, “Synthesis and in vitro selective anti-Helicobacter pylori activity of pyrazoline derivatives” (2005)
# Tests used:
# Format in all cases: functional
# Helicobacter pylori [1] = assay: Minimal inhibitory concentration against 17 strains of Helicobacter pylori
# How it was run: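 Agar dilution against 16 clinical isolates plus reference strain NCTC 11637 (four metronidazole-resistant). Twofold serial dilutions in Columbia agar with 10% horse serum and 0.25% yeast extract, 128 to 0.0039 µg/mL, plates made fresh. Inoculum: 72 h growth suspended in Wilkins Chalgren broth at 0.5 McFarland, 5 µL multipoint spots; 37 °C, 72 h, microaerobic (10% CO2).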
# Helicobacter pylori [2] = assay: Minimal inhibitory concentration against metronidazole resistant Helicobacter pylori NCTC 11637 strain
# How it was run: (§1)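 Agar dilution. Columbia agar with 10% horse serum and 0.25% yeast extract holds serial twofold dilutions of compound, 128 to 0.0039 µg/mL, and plates are made on the day of use. Inoculum is 72 h growth suspended in Wilkins Chalgren broth to 0.5 McFarland, applied as 5 µL by multipoint inoculator. Plates are incubated 72 h at 37 °C, microaerobic (10% CO2).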
# Helicobacter pylori [3] = assay: Minimal inhibitory concentration against metronidazole resistant Helicobacter pylori 8 strain; how it was run: as §1
# Helicobacter pylori [4] = assay: Minimal inhibitory concentration against metronidazole resistant Helicobacter pylori 19 strain; how it was run: as §1
# Helicobacter pylori [5] = assay: Minimal inhibitory concentration against metronidazole resistant Helicobacter pylori 20 strain; how it was run: as §1
MIC50 (Helicobacter pylori [1]),MIC90 (Helicobacter pylori [1]),SMILES,MIC (Helicobacter pylori [2]),MIC (Helicobacter pylori [3]),MIC (Helicobacter pylori [4]),MIC (Helicobacter pylori [5])
8 µg/mL,16 µg/mL,COc1ccccc1C1CC(c2ccc(O)cc2)=NN1C(C)=O (configuration not stated),–,–,–,–
32 µg/mL,128 µg/mL,CC(=O)N1N=C(c2c(O)cccc2O)CC1c1ccc(C)cc1 (configuration not stated),–,–,–,–
4 µg/mL,8 µg/mL,CC(=O)N1N=C(c2ccccc2)CC1c1ccc(Cl)cc1 (configuration not stated),–,–,–,–

SMILES,MIC50 (Helicobacter pylori [1]),MIC90 (Helicobacter pylori [1]),MIC (Helicobacter pylori [2]),MIC (Helicobacter pylori [3]),MIC (Helicobacter pylori [4]),MIC (Helicobacter pylori [5])
Cc1ncc([N+](=O)[O-])n1CCO [METRONIDAZOLE],0.5 µg/mL,64 µg/mL,64 µg/mL,64 µg/mL,64 µg/mL,64 µg/mL
